Series [1] can be described thus: Apparent permeability from apical to basolateral side in human Caco2 cells. The series is classed as ADME, cell-based. Conditions: Caco-2. The gist of the method:
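Caco-2 monolayers on polycarbonate filter inserts, cells kept in 90% air/10% CO2. Compound diluted from 10 mM DMSO stock to 10 µM (final DMSO 0.1%) in FASSIF pH 7.4 on apical donor side. Receiver is HBSS pH 7.4 with 1% (w/v) BSA. Run at 37 °C with 500 rpm stirring. Receiver sampled at 15, 30 and 60 min, donor sampled at 60 min for mass balance. Membrane integrity checked afterwards, LC/MS/MS read-out, at least triplicates.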

The target of series [2] is Hepatitis C virus serine protease, NS3/NS4A (Hepatitis C virus, UniProt A3EZI9+D2K2A8). Description: Inhibition of HCV genotype 1a NS3/4A protease using Ac-DED(Edans)EEAbu-psi[COO]ASK(Dabcyl)-NH2 as substrate by FRET assay. Also noted: species or system Hepatitis C virus subtype 1a. The gist of the method:
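Full-length NS3/4A (protease–helicase/NTPase, genotype 1a) measured by FRET. Buffer: 50 mM HEPES pH 7.5, 10 mM DTT, 40% glycerol, 0.1% n-octyl-β-D-glucoside, 3.3% DMSO. Ki values derived.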

The subject of series [3] is Liver microsome. Description: Intrinsic clearance in human liver microsomes preincubated for 5 mins by LC/MS/MS analysis. Type of series: ADME. Conditions: microsomes, 5 min. An outline of the steps:
(§1)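 Compound at 1 µM preincubated 5 min at 37 °C with pooled human liver microsomes (0.5 mg/mL) in 0.1 M potassium phosphate pH 7.4. Reaction started with NADPH (1 mM final) and stopped at 0, 5, 15 and 40 min with ice-cold acetonitrile containing internal standard. LC/MS/MS read-out. ln(% remaining) regressed linearly on time; t1/2 and Clint derived assuming first-order kinetics. Dextromethorphan (3 µM) and midazolam (5 µM) served as CYP2D6/CYP3A4 controls.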
In general terms: Microsomes from liver hold many membrane-bound enzymes, among them those of drug oxidation.

Series [4] concerns the target Hepatitis C virus serine protease, NS3/NS4A (Hepatitis C virus, UniProt A3EZI9+D2K2A8, D168V). As to the kind of experiment: Inhibition of HCV NS3/4A protease D168V mutant using Ac-DED(Edans)EEAbu-psi[COO]ASK(Dabcyl)-NH2 as substrate by FRET assay. Also noted: species or system Hepacivirus hominis.
The test system of series [5] is Liver microsome. As to the kind of experiment: Half life in human liver microsomes preincubated for 5 mins by LC/MS/MS analysis. The series is classed as ADME. Conditions: microsomes. An outline of the steps:
as §1

The target of series [6] is Hepatitis C virus serine protease, NS3/NS4A (Hepatitis C virus, UniProt A3EZI9+D2K2A8, A156T). As to the kind of experiment: Inhibition of HCV NS3/4A protease A156T mutant using Ac-DED(Edans)EEAbu-psi[COO]ASK(Dabcyl)-NH2 as substrate by FRET assay. Also noted: species or system Hepacivirus hominis.
In the next series the test system is Hepatitis C virus. Description: Antiviral activity against HCV genotype 1b infected in human Huh-7 cells by firefly luciferase assay. Type of series: functional, cell-based, Hepacivirus hominis. An outline of the steps: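 Huh-7 cells carrying a subgenomic HCV genotype 1b replicon with firefly luciferase reporter; EC50 derived from luciferase signal.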
In series [7] the target is Hepatitis C virus serine protease, NS3/NS4A (Hepatitis C virus, UniProt A3EZI9+D2K2A8, R155K). As to the kind of experiment: Inhibition of HCV NS3/4A protease R155K mutant using Ac-DED(Edans)EEAbu-psi[COO]ASK(Dabcyl)-NH2 as substrate by FRET assay. Also noted: species or system Hepacivirus hominis.

By Papp is commonly meant the rate of passage across a membrane or cell layer, normalised by area and donor concentration. As usually defined, the Ki is the equilibrium dissociation constant of an inhibitor or competing ligand from its target. By EC50 is commonly meant the concentration giving half of the maximal effect. A high value points to a less potent agent.

Turning to `COc1cc(Oc2ccc(C3NC(=O)[C@H](NC(=O)OC(C)(C)C)CCCCC/C=C/CCCS(=O)(=O)NC(=O)c4ccccc4NC3=O)cc2)nc(-c2ccccc2)n1` (single isomer, unassigned; diastereomer 2), the Papp in series [1] is 0.15 ×10⁻⁶ cm/s. In addition, the Ki amounted to 80 nM in series [2], 600 nM in series [4], 160 nM in series [6] and 220 nM in series [7]. For the same compound, in the series on Liver microsome [3], the microsomal intrinsic clearance is 137 µL/min/mg. This compound also returned a t1/2 in the series on Liver microsome [5] of 10 min. Further, it took 15 µM to reach a half-maximal effect in the series with Hepatitis C virus (EC50).

For the origin of these results see ChEMBL document CHEMBL3352136, “Vinylated linear P2 pyrimidinyloxyphenylglycine based inhibitors of the HCV NS3/4A protease and corresponding macrocycles” (Bioorg Med Chem, 2014).
